Experimental data published in ChEMBL document CHEMBL4610111, “Phenolic Compounds from Morus nigra Regulate Viability and Apoptosis of Pancreatic β-Cells Possibly via SERCA Activity” (ACS Med Chem Lett, 2020).
pIC50: −log10 of the molar value. Calls of active or inactive are those of the source. The rule behind the calls is not given here.

How the values were obtained:
[1] = target: Sarcoplasmic/endoplasmic reticulum calcium ATPase 1 (Oryctolagus cuniculus) (UniProt P04191); experiment: Binding affinity to cytosolic region of SERCA1 ATP binding site in NewZealand rabbit SR vesicles assessed as conformational changes by measuring decrease in fluorescence intensity at IC50 incubated for 1 hr by FITC probe labeling based analysis
Method in brief: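 FITC labelling of SR vesicles (protein 12.5 mg/mL) after 1 h preincubation with compound, used as a probe of the cytosolic region of SERCA1. Figure legend states 30 min incubation at 20 mg/mL SR protein. Read-out is the decrease in FITC fluorescence versus untreated control. Mean ± SD from at least three independent experiments, each sample measured 2–3 times.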

[2] = target: Sarcoplasmic/endoplasmic reticulum calcium ATPase 1 (Rattus norvegicus) (UniProt Q64578); experiment: Inhibition of SERCA1 in rat INS-1E cells assessed as insulin release preincubated for 24 hrs followed by incubation in glucose-free buffer and measured after 30 mins by RIA; type: cell-based
Method in brief: (§1)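 INS-1E cells preincubated 24 h with compound, then washed and incubated 30 min at 37 °C in glucose-free KRBH. A further 30 min at 37 °C followed in KRBH containing 16.7 mM glucose. Insulin in collected supernatants determined by RIA with rat insulin standard.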

[3] = target: Sarcoplasmic/endoplasmic reticulum calcium ATPase 1 (Oryctolagus cuniculus, UniProt P04191); experiment: Inhibition of SERCA1 in NewZealand rabbit skeletal muscle SR vesicles using ATP as substrate incubated for 2 mins followed by Ca2+ addition by NADH coupled enzyme assay; conditions: for IC50: sr; for pIC50: read-out: IC50
Method in brief: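 SR vesicles (1 mg prot./ml) incubated with compound (10–70 μM) for 2 min at 37 °C, pH 7.2. Ca2+-ATPase rate measured by NADH-coupled enzyme assay as absorbance at 340 nm, 37 °C. Compared with untreated control; mean ± SD from at least three independent experiments.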

[4] = target: Sarcoplasmic/endoplasmic reticulum calcium ATPase 1 (Rattus norvegicus) (UniProt Q64578); experiment: Inhibition of SERCA1 in glucose-stimulated rat INS-1E cells assessed as decline in insulin release preincubated for 24 hrs followed by glucose addition and measured after 30 mins by RIA; method in brief: as §1
[5] = target: Sarcoplasmic/endoplasmic reticulum calcium ATPase 1 (Rattus norvegicus) (UniProt Q64578); experiment: Inhibition of SERCA1 in rat INS-1E cells assessed as induction of apoptosis by measuring decrease in living cells at IC50 for cell viability incubated for 24 hrs by Annexin V-FITC/propidium iodide staining based flow cytometry
Method in brief: (§2)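 INS-1E cells incubated 24 h with compound, then stained with Annexin V-FITC/propidium iodide. Living, early apoptotic and late apoptotic fractions scored by flow cytometry and compared with untreated cells.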

[6] = target: Sarcoplasmic/endoplasmic reticulum calcium ATPase 1 (Rattus norvegicus) (UniProt Q64578); experiment: Inhibition of SERCA1 in rat INS-1E cells assessed as induction of apoptosis by measuring increase in early apoptotic cells at IC50 for cell viability incubated for 24 hrs by Annexin V-FITC/propidium iodide staining based flow cytometry; method in brief: as §2
[7] = target: Sarcoplasmic/endoplasmic reticulum calcium ATPase 1 (Oryctolagus cuniculus) (UniProt P04191); experiment: Binding affinity to transmembrane region of SERCA1A ATP binding site in NewZealand rabbit SR vesicles assessed as conformational changes by measuring intrinsic Trp fluorescence at IC50 incubated for 30 mins by spectrofluorometric analysis
Method in brief: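 SR vesicles (1 mg protein/mL) incubated 30 min with compound, at 37 °C per methods or room temperature per legend. Trp fluorescence excited at 295 nm, with emission maxima at 336 and 358 nm. Conformational change expressed as the I358/I336 ratio versus untreated control.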

[8] = target: Sarcoplasmic/endoplasmic reticulum calcium ATPase 1 (Rattus norvegicus) (UniProt Q64578); experiment: Inhibition of SERCA1 in rat INS-1E cells assessed as induction of apoptosis by measuring increase in late apoptotic cells at IC50 for cell viability incubated for 24 hrs by Annexin V-FITC/propidium iodide staining based flow cytometry; method in brief: as §2
[9] = test system: INS-1E; experiment: Induction of SERCA2b expression in rat INS-1E cells at IC50 for cell viability incubated for 24 hrs by Western blot analysis; type: functional, cell-based
Method in brief: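 INS-1E cells grown in RPMI 1640 (11 mM glucose) were exposed to compound for 24 h, then lysed in ice-cold lysis buffer, homogenized through a needle and centrifuged. Lysates (15 μg/lane) separated by SDS-PAGE and immunoblotted for SERCA2. Signal normalized to β-actin and given as %, average of 3–6 experiments.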

Chain of Sarcoplasmic/endoplasmic reticulum calcium ATPase 1 (Rattus norvegicus) (Q64578 whole entry): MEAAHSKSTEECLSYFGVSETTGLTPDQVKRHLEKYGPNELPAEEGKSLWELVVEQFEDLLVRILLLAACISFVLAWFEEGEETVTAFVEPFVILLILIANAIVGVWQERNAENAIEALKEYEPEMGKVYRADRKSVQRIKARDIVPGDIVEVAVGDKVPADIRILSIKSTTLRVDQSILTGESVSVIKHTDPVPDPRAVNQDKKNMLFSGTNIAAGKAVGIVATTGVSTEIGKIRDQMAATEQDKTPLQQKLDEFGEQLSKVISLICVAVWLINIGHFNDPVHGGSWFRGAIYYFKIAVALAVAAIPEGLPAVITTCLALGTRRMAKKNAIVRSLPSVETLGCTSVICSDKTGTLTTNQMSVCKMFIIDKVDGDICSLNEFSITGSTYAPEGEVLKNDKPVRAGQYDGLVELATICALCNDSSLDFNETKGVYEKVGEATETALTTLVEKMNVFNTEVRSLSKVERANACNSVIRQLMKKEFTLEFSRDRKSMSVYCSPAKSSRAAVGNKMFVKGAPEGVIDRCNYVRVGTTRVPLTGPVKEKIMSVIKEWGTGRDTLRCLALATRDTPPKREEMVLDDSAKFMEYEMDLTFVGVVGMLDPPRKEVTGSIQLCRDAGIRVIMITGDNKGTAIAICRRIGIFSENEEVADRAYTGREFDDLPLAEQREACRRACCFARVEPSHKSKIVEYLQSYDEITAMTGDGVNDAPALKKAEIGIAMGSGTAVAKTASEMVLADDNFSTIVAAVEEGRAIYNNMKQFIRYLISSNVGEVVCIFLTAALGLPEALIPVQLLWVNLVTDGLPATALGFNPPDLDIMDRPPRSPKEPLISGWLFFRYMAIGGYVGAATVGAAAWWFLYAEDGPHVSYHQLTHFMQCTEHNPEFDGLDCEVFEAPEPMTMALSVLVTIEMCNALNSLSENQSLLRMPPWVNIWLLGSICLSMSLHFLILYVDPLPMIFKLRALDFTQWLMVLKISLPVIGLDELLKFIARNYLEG
Chain of Sarcoplasmic/endoplasmic reticulum calcium ATPase 1 (Oryctolagus cuniculus) (P04191 whole entry): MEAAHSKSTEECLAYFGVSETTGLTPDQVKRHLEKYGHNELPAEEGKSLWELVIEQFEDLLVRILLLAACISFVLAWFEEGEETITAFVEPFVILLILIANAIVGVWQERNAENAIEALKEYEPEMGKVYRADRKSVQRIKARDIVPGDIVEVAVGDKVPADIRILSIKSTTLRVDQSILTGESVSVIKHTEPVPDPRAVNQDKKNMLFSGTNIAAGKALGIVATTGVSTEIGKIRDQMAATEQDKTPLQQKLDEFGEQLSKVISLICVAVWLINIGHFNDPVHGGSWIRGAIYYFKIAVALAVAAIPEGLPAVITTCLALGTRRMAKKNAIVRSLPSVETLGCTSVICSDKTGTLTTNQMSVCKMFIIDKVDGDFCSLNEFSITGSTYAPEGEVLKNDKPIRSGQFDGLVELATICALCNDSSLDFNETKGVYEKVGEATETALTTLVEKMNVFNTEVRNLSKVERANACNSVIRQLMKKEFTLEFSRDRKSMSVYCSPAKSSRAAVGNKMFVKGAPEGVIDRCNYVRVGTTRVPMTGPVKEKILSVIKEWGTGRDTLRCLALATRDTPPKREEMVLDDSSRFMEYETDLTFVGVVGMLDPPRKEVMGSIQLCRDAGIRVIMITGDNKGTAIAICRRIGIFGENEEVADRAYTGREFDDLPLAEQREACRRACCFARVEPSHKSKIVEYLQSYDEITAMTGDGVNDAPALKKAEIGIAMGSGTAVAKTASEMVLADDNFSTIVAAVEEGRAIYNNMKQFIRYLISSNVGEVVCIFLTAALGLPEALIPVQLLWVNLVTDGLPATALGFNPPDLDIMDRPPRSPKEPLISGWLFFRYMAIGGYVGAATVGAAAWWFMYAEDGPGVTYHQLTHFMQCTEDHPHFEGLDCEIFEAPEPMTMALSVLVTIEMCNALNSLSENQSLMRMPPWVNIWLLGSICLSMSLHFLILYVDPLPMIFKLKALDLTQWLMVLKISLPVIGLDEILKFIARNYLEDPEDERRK
Chain of Sarcoplasmic/endoplasmic reticulum calcium ATPase 1 (P04191 whole entry): as above

SMILES | Activity [1] | inhibition [2] | IC50 [3] | inhibition [4] | Activity [7] | pIC50 [3] | inhibition [5] | inhibition [6] | inhibition [8] | Activity [9]
CC(C)(O)C1Cc2cc3cc(-c4cc(O)cc(O)c4)oc3cc2O1 (stereo not drawn) [MORACIN O] | Active | inactive | Not Active | Active | Active |  | Active | Active | inactive | 
CC1(C)Oc2cc3oc(-c4cc(O)cc(O)c4)cc3cc2CC1O (stereo not drawn) [(+/-)-MORACIN P] | Active | inactive | Not Active | Active | Active |  | Active | Active | inactive | 
COc1cc(O)c([C@@H]2CC(=O)c3c(O)cc(O)cc3O2)cc1C/C=C(\C)CCC=C(C)C | Active | inactive |  | Active | Active | 4.45 | Active | Active | Active | 
CC(C)=CCc1c(-c2ccc(O)cc2O)oc2c3c(cc(O)c2c1=O)OC(C)(C)C=C3 [MORUSIN] | Active | inactive |  | Active | Active | 4.36 | Active | inactive | Active | 

Continued, in another order:

Activity [1] | inhibition [2] | IC50 [3] | inhibition [4] | Activity [7] | pIC50 [3] | SMILES | inhibition [5] | inhibition [6] | inhibition [8] | Activity [9]
inactive | inactive |  | Active | inactive | 4.61 | Cc1cc2c3c(c1)-c1c(O)cc(-c4cc5ccc(O)cc5o4)cc1O[C@@]3(c1ccc(O)cc1O)Oc1cc(O)ccc1-2 | Active | Active | inactive | Active
Active | inactive |  | Active | Active | 4.53 | CC(C)=CCC/C(C)=C/Cc1cc([C@@H]2CC(=O)c3c(O)cc(O)cc3O2)c(O)cc1O | Active | Active | Active | 
inactive | inactive |  | Active | inactive | 4.72 | CC1=C[C@@H]2c3c(O)cc(-c4cc5ccc(O)cc5o4)cc3O[C@@]3(c4ccc(O)cc4O)Oc4cc(O)ccc4[C@@H](C1)[C@H]23 | Active | Active | inactive | Active
